In the library only some 5.2% were active in any assay of this set; here they are far more common.
ZTA DNA inh = ZTA (EBV) inhibition in EBNA-1 counter-screen. P03206. ZTA-DNA binding, fluorescence polarization. inhibition, % at 11 µM. actives 0.15% (n = 320,000); in the data active means inhibition above about 33%
Target sequence (P03206 whole entry, looked up): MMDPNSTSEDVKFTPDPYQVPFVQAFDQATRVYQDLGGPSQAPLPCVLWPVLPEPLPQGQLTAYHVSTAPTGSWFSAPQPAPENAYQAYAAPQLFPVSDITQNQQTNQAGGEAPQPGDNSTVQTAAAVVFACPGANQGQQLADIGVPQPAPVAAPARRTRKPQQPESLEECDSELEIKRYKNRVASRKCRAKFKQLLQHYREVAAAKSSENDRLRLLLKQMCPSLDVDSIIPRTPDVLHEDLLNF
PfM18AAP inh-1 = PfM18AAP enzyme inhibition; actives 1.2% (n = 290,000); recombinant PfM18AAP, H-Glu-NHMec fluorogenic cleavage; inhibition, % at 7.35 µM;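 active means inhibition above the campaign mean inhibition over all tested compounds plus 3 SD, cut at about 28% in these data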
core dimer inh = blocks dimerization of HCV core protein; TR-FRET GST/Flag-core106 dimerization, 1536-well; AID 1899; actives 0.33% (n = 300,000); inhibition, % at 5 µM;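 active means inhibition above the mean of all tested compounds plus 3 SD, set per screening campaign, cut at about 45% in these data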
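System – GST-tagged and Flag-tagged HCV core protein residues 1-106 · Repeats – one well for each compound · Technique – TR-FRET 671 and 617 nm emission · Doses – one concentration, 5 µM, in 0.5% DMSO · Times – 4 h, 22.5 °C incubation · Also added – Eu donor and XL665 acceptor anti-tag antibodies · Measure – percent inhibition of core106 dimerization signal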
NS3 helicase inh = HCV NS3 helicase inhibition; NS3 helicase DNA unwinding, Cy5 molecular beacon fluorescence; inhibition, % at 10.9 µM; actives 0.56% (n = 290,000); AID 1800;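 active means inhibition above the mean of all tested compounds plus 3 SD, set per campaign, cut at about 35% in these data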
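System: NS3 helicase fragment of HCV / Schedule: 1 h at 25 °C / Control set: DMSO alone as 0% and 110 µM thioflavine S as 100% / Reagent: Cy5/quencher beacon DNA duplex and ATP to start / Technique: Cy5 fluorescence / Replication: singlicate / Evaluation: % inhibition of end-to-start signal ratio versus controls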
EBNA-1 inh = blocks EBNA-1 binding to DNA. EBNA-1 DNA binding, fluorescence polarization. inhibition, % at 14.8 µM. actives 0.34% (n = 300,000). AID 1950; in the data active means inhibition above about 28%
ALR H2O2 inh = human ALR oxidase inhibition via reduced H2O2; P55789; inhibition, % (test concentration not listed); purified ALR, DTT oxidation, H2O2 HRP-luminol luminescence; actives 3.8% (n = 290,000);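 active means mean replicate inhibition above about 79%, with every replicate also reaching it, limit read from the data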
Target sequence (P55789 whole entry, looked up): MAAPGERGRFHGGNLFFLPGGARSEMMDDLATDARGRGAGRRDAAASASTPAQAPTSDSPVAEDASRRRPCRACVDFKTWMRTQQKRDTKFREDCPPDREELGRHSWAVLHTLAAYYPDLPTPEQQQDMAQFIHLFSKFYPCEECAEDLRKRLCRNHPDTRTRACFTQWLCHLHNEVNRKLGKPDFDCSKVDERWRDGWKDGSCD
PfM18AAP inh-2 = PfM18AAP inhibition, confirmation; inhibition, % at 7.35 µM; actives 28% (n = 2,400); recombinant PfM18AAP, H-Glu-NHMec fluorogenic cleavage; shares compounds with PfM18AAP inh-1;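 active means mean inhibition over replicate wells above the hit cutoff set for the earlier primary screen, cut at about 29% in these data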
CTSL1 confirm = Cathepsin L (human) inhibition, confirmation; shares compounds with PfM18AAP inh-1; purified cathepsin L1, Z-Leu-Arg-MCA fluorescence; inhibition, % at 5.96 µM; 2,400 tested, under 10 active;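 active means average inhibition across replicates above the hit cutoff set in the earlier primary screen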
A number is an active result; i = inactive; nt = no result given.

SMILES	ZTA DNA inh	PfM18AAP inh-1	core dimer inh	NS3 helicase inh	EBNA-1 inh	ALR H2O2 inh	PfM18AAP inh-2	CTSL1 confirm
COc1ccc(C2/C(=C(/O)c3ccc(C)cc3)C(=O)C(=O)N2c2ccccn2)cc1 (centres undefined)	i	i	i	i	i	i	nt	nt
COc1cccc(NC(=O)NNC(=O)CCc2ccc(O)c(O)c2)c1	nt	73	nt	i	nt	99	52	i
COC(=O)c1ccc(COC(=O)CNC(=O)c2cccs2)cc1	i	i	i	i	i	i	nt	nt
S=c1[nH]nc(Cn2nnc3ccccc32)n1-c1ccc(Cl)cc1	i	39	i	i	i	i	i	i
Nn1cnnc1N/N=C/c1cccc(Cl)c1Cl	nt	52	nt	i	nt	i	i	i
Cc1ccc(NC(=O)CSCC(=O)Nc2cc(Cl)ccc2N2CCOCC2)cc1	i	nt	i	nt	i	i	nt	nt
COc1cccc(C(=O)NNC(=O)Cc2csc(N)n2)c1	i	36	i	i	i	i	i	i
CCC(CC)c1nnc(NC(=O)Cc2cccs2)s1	i	40	i	i	i	i	i	i
O=C(O)Cc1c[nH]c2ccccc12	i	nt	i	nt	i	i	nt	nt
O=C(CSc1nc2ccccc2n1CCc1ccccc1)c1ccc(O)c(O)c1	nt	44	nt	i	nt	nt	i	i
Cc1cc2c(C)nc(N/N=C/c3ccc(F)cc3)nc2o1	i	46	i	i	i	i	i	i
C=CCn1c(C)cc(C(=O)CSc2nc(N)cc(N)n2)c1C	i	i	i	i	i	i	nt	nt
CC(=O)Nc1cccc(NC(=O)CSc2n[nH]c(-c3ccccc3)n2)c1	i	nt	nt	nt	nt	i	nt	nt
CCN1C(=O)/C(=C/C=C2/Sc3ccccc3N2CCO)SC1=S	i	i	i	i	i	i	nt	nt
O=C(CCc1ccc(O)c(O)c1)NNC(=S)Nc1ccc(Br)cc1Cl	i	54	i	i	i	99	i	i
Cc1nonc1C(=O)N/N=C/c1ccc(O)c(O)c1	i	66	i	i	i	i	66	i
C=CCNC(=O)c1sc(=S)n(-c2ccc(C(=O)OCC)cc2)c1N	i	42	i	i	i	i	i	i
COc1ccc(N2C(=O)CC(N3CCN(S(=O)(=O)c4c(C)cc(C)cc4C)CC3)C2=O)cc1 (centres undefined)	i	nt	nt	nt	nt	i	nt	nt
Cc1cc(-c2ccc(/C=N/n3cnnc3)o2)c(C)c([N+](=O)[O-])c1	i	43	i	i	i	i	i	i
Fc1cccc(C[n+]2csc3ccccc32)c1	i	34	i	i	i	i	i	i
CC(C)NC(=O)CSc1nccc(-c2cccs2)n1	i	i	i	i	i	i	nt	nt
CC(=O)N1CCN(c2ccc(N=Cc3c(O)n(Cc4ccccc4)c(=O)[nH]c3=O)cc2)CC1	nt	33	nt	i	nt	nt	i	i
CNc1ccc([N+](=O)[O-])cc1-c1nc2ccccc2[nH]c1=O	i	i	i	i	i	i	nt	nt
CCCOc1ccc(/C=C2/C(=O)ON=C2C)cc1OCC	i	40	i	i	i	i	42	i
O=C(CSc1nc2cc(S(=O)(=O)N3CCOCC3)ccc2o1)Nc1c(F)cccc1F	i	32	i	i	i	i	i	i
SMILES	ZTA DNA inh	PfM18AAP inh-1	core dimer inh	NS3 helicase inh	EBNA-1 inh	ALR H2O2 inh	PfM18AAP inh-2	CTSL1 confirm
O=S(=O)(c1cccs1)N1CN(Cc2ccccc2)c2nc3ccccc3nc21	i	i	i	i	i	i	nt	nt
Cc1ccc(-c2cn3c(=S)[nH]nc3s2)cc1	i	64	i	i	i	86	46	i
COc1ccc(-n2c(-c3ccc(Cl)cc3Cl)n[nH]c2=S)c(OC)c1	nt	i	nt	i	nt	i	nt	nt
CCOC(=O)N1CCN(c2c(NCc3ccccc3Cl)c(=O)c2=O)CC1	i	i	i	i	i	nt	nt	nt
COc1ccc(N(CC(=O)NCCSCc2cccc(Cl)c2)S(C)(=O)=O)cc1Cl	i	i	i	i	i	i	nt	nt
COC(=O)[C@H](CC(C)C)NC(=O)c1cc2c(cn1)[nH]c1ccccc12	i	39	i	i	i	nt	i	i
COC(=O)c1ccccc1NC(=O)/C=C/C(=O)O	i	i	i	i	i	nt	nt	nt
O=C(NNc1cccc(Cl)n1)Nc1ccc(Cl)cc1	i	56	i	i	i	nt	36	i
Cc1ccc(/C=N/Nc2nncn2N)cc1	i	40	i	i	i	i	i	i
C(=N\Nc1ccc2nncn2n1)/c1ccco1	i	34	i	i	i	i	i	i
Cc1ccsc1C(=O)N1CCCC(C(=O)c2cc(F)ccc2F)C1 (centres undefined)	i	i	i	i	i	nt	nt	nt
Cc1ccc(S(=O)(=O)N(CC(=O)N/N=C/c2cccc(C)c2)c2cccc3cccnc23)cc1	i	i	i	i	i	i	nt	nt
CCN(C(=O)c1ccc2c(SCC(=O)O)c3c(nc2c1)CCC3)c1cc(Cl)ccc1OC	i	i	i	i	i	i	nt	nt
CCc1ccccc1NC1=CC(=O)CC(C)(C)C1	i	i	i	i	i	i	nt	nt
COc1ccc(NC(=O)CCNS(=O)(=O)c2cccc3nsnc23)c(OC)c1	i	i	i	i	i	nt	nt	nt
O=C(Cc1ccccc1)Nc1nc(=O)c2ccccc2s1	i	40	i	i	i	i	i	i
O=C(NNc1cccc(Cl)n1)Nc1cccc(C(F)(F)F)c1	i	54	i	i	i	i	37	i
CC1=C(C(=O)OCc2ccccc2)C(c2cccc(F)c2)NC(=O)N1 (centres undefined)	i	i	i	i	i	i	nt	nt
CCN(CC)C(=O)Cn1nc(-c2ccncc2)nc1SCC(=O)Nc1ccc(OC)cc1	i	i	i	i	i	nt	nt	nt
CN(C)/C=C(/C(=O)c1ccc(Cl)cc1)n1cncn1	i	40	i	i	i	i	i	i
O=C(CSc1nc2c(c(=O)n1-c1ccc(Cl)cc1)SCC2)Nc1nccs1	i	i	i	i	i	i	nt	nt
Cc1n[nH]c(=S)n(NC(=O)CC(=O)Nn2c(=S)[nH]nc(C)c2=O)c1=O	i	42	i	i	i	i	i	i
COc1cccc2c(SCC(=O)N/N=C/c3ccc(O)c(O)c3)cc(C)nc12	i	66	i	i	i	100	63	i
O=C(O)c1cccc(CN2C(=O)SC(Nc3cccc4ccccc34)C2=O)c1 (centres undefined)	i	34	i	i	i	nt	i	i
NNc1nccc(Nc2ccccc2C(=O)O)n1	i	43	i	i	i	nt	i	i
Cc1cc(NC(=O)CSc2nccn2-c2ccc(F)cc2)no1	i	i	i	i	i	i	nt	nt
C#CCOc1ccccc1CNC1CCN(Cc2ccccc2)CC1	i	i	i	i	i	nt	nt	nt
O=C(/C=C/c1ccc(O)c(O)c1)OC1C(O)CC(OC(=O)/C=C/c2ccc(O)c(O)c2)(C(=O)O)CC1O (centres undefined)	i	76	i	i	i	99	64	i
O=C(/C=C/c1cccnc1)c1ccc([N+](=O)[O-])cc1	i	32	i	i	i	i	i	i
CC[n+]1c(C)sc2cc(C)ccc21	i	47	i	i	i	i	i	i

Screens (PubChem BioAssay)
